Data on 24 molecules can be found in ChEMBL document CHEMBL1126132, “5,5-disubstituted hydantoins: syntheses and anti-HIV activity” (J Med Chem, 1992).

One may read the IC50 as the concentration at which inhibition is half-maximal. Lower therefore signals higher potency.

For experiment [1], the system named is MT2. Kind of experiment: Inhibition of HIV-1 RF induced cytotoxicity in MT-2 cells; Inactive. Type of experiment: functional, cell-based. In short, it runs like this: (§1)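 MT-2 cells at 5×10^3 per well were infected with HIV-1 RF at MOI 0.005, chosen to give complete killing at 6 days. Triplicate wells received five half-log dilutions from 100 μM. After 6 days at 37 °C, XTT colorimetry gave viability. IC50 is the minimum concentration reducing CPE by 50%, calculated by semilog regression.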

Experiment [2] relates to CCRF-CEM. Kind of experiment: Inhibition of HIV-1 RF induced cytotoxicity in CEM cells; Inactive. In kind it is functional, cell-based. In short, it runs like this: (§2)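 CEM cells at 5×10^3 per well were infected with HIV-1 RF at MOI 0.01, chosen to give complete cell killing by day 6. Five serial half-log dilutions starting at 100 μM were tested in triplicate. After 6 days at 37 °C, viability was read by XTT. IC50 is the minimum concentration inhibiting CPE by 50%, from semilog regression curve fitting.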

Experiment [3] concerns MT2. The experiment is described as follows: Compound was tested for antiviral activity by measuring its ability to inhibit HIV induced virus production in MT-2 cells; NT indicates nontoxic uM. Type of experiment: functional, cell-based. In short, it runs like this: (§3)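 Cytotoxicity was measured in uninfected cells with drug, in CEM or MT-2 at 5×10^3 per well. There were five half-log dilutions up to 100 μM, the highest concentration, in triplicate. Cells were incubated 6 days at 37 °C and viability was read by XTT. TC25 is the minimum concentration cutting viability by 25%; NT means nontoxic up to 100 μM.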

The test system of experiment [4] is CCRF-CEM. Kind of experiment: Compound was tested for antiviral activity by measuring its ability to inhibit HIV induced virus production in CEM cells; NT indicates nontoxic uM. In kind it is functional, cell-based. To be noted: Homo sapiens. In short, it runs like this: as §3
Experiment [5] concerns CCRF-CEM. The experiment is described as follows: Compound was tested for antiviral activity by measuring its ability to inhibit HIV induced virus production in CEM cells. Type of experiment: functional, Homo sapiens.
Experiment [6] relates to Human immunodeficiency virus type 1 (RF/HAT ISOLATE). The experiment is described as follows: Inhibition of HIV-1 RF viral production in MT-2 cells. In kind it is functional, Human immunodeficiency virus 1, MT2.
Experiment [7] deals with MT2. Kind of experiment: Compound was tested for antiviral activity by measuring its ability to inhibit HIV induced cell killing in MT-2 cells. Type of experiment: functional, cell-based. To be noted: Homo sapiens. In short, it runs like this:
as §1

Experiment [8] deals with CCRF-CEM. The experiment is described as follows: Compound was tested for antiviral activity by measuring its ability to inhibit HIV induced cell killing in CEM cells. The conditions noted are these: Homo sapiens. Type of experiment: functional, cell-based. In short, it runs like this:
as §2

With `O=C1NC(=O)C(CSCc2cccnc2)(CSCc2cccnc2)N1`, the IC50 result in the experiment on MT2 [1] and in the experiment on CCRF-CEM [2] was “Nontoxic up to 100uM” each time. Further, the TC25 entry in the experiment on MT2 [3] (Homo sapiens) and with CCRF-CEM [4] was “Nontoxic up to 100uM” throughout.
Consider `O=C1NC(=O)C(COCc2ccccc2)(COCc2ccccc2)N1`, for which the IC50 result in the experiment with MT2 [1] and in the experiment with CCRF-CEM [2] was “Nontoxic up to 100uM” throughout. Besides, the TC25 in the experiment on CCRF-CEM [5] was greater than 100 µM; in experiment [6] it was 87 µM.
On to `NC(CSCc1ccccc1)(CSCc1ccccc1)C(=O)O`, for which the IC50 entry in the experiment on MT2 [1] and with CCRF-CEM [2] was “Nontoxic up to 100uM” in each case. The TC25 in experiment [6] was 60 µM; with CCRF-CEM [4], “Nontoxic up to 100uM”.
Take `O=C1NC(=O)C(CSCc2ccccn2)(CSCc2ccccn2)N1`: the IC50 entry in the experiment on CCRF-CEM [2] is “Nontoxic up to 100uM”; with MT2 [7], 81 µM. Also, the TC25 result in the experiment with MT2 [3] (Homo sapiens) and in the experiment on CCRF-CEM [4] was “Nontoxic up to 100uM” in each case.
As for `O=C1NC(=O)C(CSCc2cccs2)(CSCc2cccs2)N1`, the IC50 result in the experiment on MT2 [1] and in the experiment with CCRF-CEM [2] was “Nontoxic up to 100uM” in each case. The TC25 in experiment [6] is 17 µM; in the experiment with CCRF-CEM [4] it was “Nontoxic up to 100uM”.
For `O=C1NC(=O)C(CSCc2cccc3ccccc23)(CSCc2cccc3ccccc23)N1`, the IC50 entry with MT2 [1] and in the experiment on CCRF-CEM [2] was “Nontoxic up to 100uM” in each case. For the same molecule, the TC25 entry in the experiment on MT2 [3] (Homo sapiens) and with CCRF-CEM [4] was “Nontoxic up to 100uM” throughout.
`O=C1NC(=O)C(CSC(=O)c2ccccc2)(CSC(=O)c2ccccc2)N1`: the results for the IC50 entry in the experiment with MT2 [1] and with CCRF-CEM [8] were “Nontoxic up to 100uM” and 7 µM, respectively. Besides, the values for the TC25 (in the experiment with CCRF-CEM [5]; in experiment [6]) were 31 µM and 5 µM, respectively.
In the same order, the values of `COc1ccc(CSCC2(CSCc3ccc(OC)cc3)NC(=O)NC2=O)cc1` are “Nontoxic up to 100uM”, 23 µM, 6 µM and 6 µM.
Regarding `COC(=O)c1ccc(CSCC2(CSCc3ccc(C(=O)OC)cc3)NC(=O)NC2=O)cc1`, the IC50 entry in the experiment on MT2 [1] and in the experiment on CCRF-CEM [2] was “Nontoxic up to 100uM” each time. Besides, the TC25 with CCRF-CEM [5] stood at 25 µM; in experiment [6], 10 µM.
`O=C1NC(=O)C(CSCCO)(CSCc2ccccc2)N1` (configuration not stated): the IC50 result with MT2 [1] and in the experiment on CCRF-CEM [2] was “Nontoxic up to 100uM” each time. For the same molecule, the TC25 result in the experiment with MT2 [3] (Homo sapiens) and in the experiment on CCRF-CEM [4] was “Nontoxic up to 100uM” throughout.
Turning to `O=C1NC(=O)C(CSCc2ccccc2)N1` (configuration not stated), the IC50 result with CCRF-CEM [2] was “Nontoxic up to 100uM”. The results for the TC25 (in the experiment with CCRF-CEM [5]; in experiment [6]) were 5 µM and 2 µM, respectively.
For `O=C1NC(=O)C(CS)(CSCc2ccccc2)N1` (configuration not stated), the IC50 entry in the experiment with CCRF-CEM [2] was “Nontoxic up to 100uM”. Further, the figures for the TC25 (in the experiment with CCRF-CEM [5]; in experiment [6]) were 34 µM and 50 µM, respectively.
As for `O=C1NC(=O)C(CSCc2ccc(Br)cc2)(CSCc2ccc(Br)cc2)N1`, the IC50 result in the experiment with MT2 [1] and in the experiment with CCRF-CEM [2] was “Nontoxic up to 100uM” in each case. For the same molecule, the TC25 in the experiment on CCRF-CEM [5] was 16 µM; in experiment [6], 7 µM.
For `N#Cc1ccc(CSCC2(CSCc3ccc(C#N)cc3)NC(=O)NC2=O)cc1`, the 50% inhibitory concentration (IC50) entry is “Nontoxic up to 100uM” with MT2 [1] and 25 µM in the experiment on CCRF-CEM [8]. The values for the TC25 (with CCRF-CEM [5]; in experiment [6]) were 15 µM and 8 µM, respectively.
In the case of `Nc1ccc(CSCC2(CSCc3ccc(N)cc3)NC(=O)NC2=O)cc1`, the values for the IC50 with CCRF-CEM [8] and with MT2 [7] were 88 µM and 6 µM, respectively. Also, the TC25 in experiment [6] was 16 µM; with CCRF-CEM [4] it was “Nontoxic up to 100uM”.
With `O=C1NC(=O)C(CSCc2ccccc2)(CSCc2ccccc2)N1`, the IC50 result in the experiment with CCRF-CEM [2] was “Nontoxic up to 100uM”; in the experiment on MT2 [7], 17 µM. For the same molecule, the TC25 result with MT2 [3] and with CCRF-CEM [4] was “Nontoxic up to 100uM” in each case.
As to `S=C1NC(=S)C(CSCc2ccccc2)(CSCc2ccccc2)N1`, the IC50 result in the experiment with CCRF-CEM [2] is “Nontoxic up to 100uM”. The TC25 (in the experiment on CCRF-CEM [5]; in experiment [6]) was 16 µM each time.
Regarding `O=C1NC(=O)C(CSc2ccncc2)(CSc2ccncc2)N1`, the IC50 entry with MT2 [1] and in the experiment with CCRF-CEM [2] was “Nontoxic up to 100uM” each time. The NT entry in the experiment with MT2 [3] was “Nontoxic up to 100uM”. Besides, the TC25 result with CCRF-CEM [4] was “Nontoxic up to 100uM”.
Consider `O=C1NC(=O)C(CSCc2ccc(C(=O)O)cc2)(CSCc2ccc(C(=O)O)cc2)N1`, for which the IC50 result with MT2 [1] and in the experiment with CCRF-CEM [2] was “Nontoxic up to 100uM” each time. The TC25 result with MT2 [3] and with CCRF-CEM [4] was “Nontoxic up to 100uM” throughout.
Take `O=C1NC(=O)C(CSCc2ccncc2)(CSCc2ccncc2)N1`: the IC50 entry is “Nontoxic up to 100uM” in the experiment on MT2 [1] and 53 µM in the experiment with CCRF-CEM [8]. In addition, the TC25 in experiment [6] is 45 µM; with CCRF-CEM [4], “Nontoxic up to 100uM”.
Turning to `O=C1NC(=O)C(CSc2ccccc2)(CSc2ccccc2)N1`, the IC50 entry with CCRF-CEM [2] is on record as “Nontoxic up to 100uM”. For the same molecule, the values for the TC25 (in the experiment on CCRF-CEM [5]; in experiment [6]) were 64 µM and 50 µM, respectively.
Consider `O=C1NC(=O)C(CSCC2CCCCC2)(CSCC2CCCCC2)N1`, for which the IC50 result in the experiment on MT2 [1] and in the experiment with CCRF-CEM [2] was “Nontoxic up to 100uM” each time. In addition, the values for the TC25 (with CCRF-CEM [5]; in experiment [6]) were 8 µM and 12 µM, respectively.
Take `O=C1NC(=O)C(CS)(CS)N1`: the IC50 entry in the experiment on MT2 [1] was “Nontoxic up to 100uM”; in the experiment on CCRF-CEM [8], 0.6 µM. Besides, the TC25 in the experiment on CCRF-CEM [5] came out at 3 µM; in experiment [6] it was 0.8 µM.
In the same order, the values of `O=C1NC(=O)C(CSCc2ccc([N+](=O)[O-])cc2)(CSCc2ccc([N+](=O)[O-])cc2)N1` are “Nontoxic up to 100uM”, 19 µM, 9 µM and 5 µM.
